ChEMBL document CHEMBL4382192, “Discovery of a potent dual ALK and EGFR T790M inhibitor” (Eur J Med Chem, 2017)

Experiments:
[1] = Metabolic stability in dog liver microsomes assessed as parent compound remaining at 1 uM after 30 mins in presence of NADPH by LC/MS/MS analysis; assay type: ADME, Canis lupus familiaris, Microsome; conditions: read-out: Stability
Summary of the method: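 Compound at 1 μM final with 0.5 mg/mL microsomal protein in 100 mM phosphate buffer pH 7.4 at 37 °C, started by adding an NADPH-regenerating system. Reactions were quenched with cold acetonitrile at 0 and 30 min and spun down. Supernatant was analysed by LC-MS/MS. The 0-min sample, quenched before NADPH addition, was set as 100%, and percent parent remaining came from peak areas.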

[2] = Drug uptake in mouse plasma at 10 mg/kg, po after 8 hrs; assay type: ADME, organism-based
[3] = Drug uptake in mouse lung at 2 mg/kg, iv after 8 hrs; assay type: ADME, organism-based; conditions: read-out: Drug uptake
[4] = tested on: Tyrosine-protein kinase ABL1 (Homo sapiens), P00519 [H396P]; assay: Binding affinity to human phosphorylated ABL1 H396P mutant (S229 to K512 residues) expressed in mammalian expression system assessed as residual binding level at 1 uM by Kinomescan method relative to control
Summary of the method: (§1)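 Kinome-wide selectivity panel run by the KINOMEscan method, with the test compound at a single concentration of 1 μM. Wild-type and mutant kinases were profiled in the same screen.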

[5] = target: Atypical kinase COQ8B, mitochondrial (Homo sapiens) (UniProt Q96D53); assay: Binding affinity to wild-type human full length ADCK4 (M1 to S544 residues) expressed in bacterial expression system assessed as residual binding level at 1 uM by Kinomescan method relative to control
Atypical kinase COQ8B, mitochondrial (Homo sapiens), sequence (Q96D53 whole entry, the tested form may be a part): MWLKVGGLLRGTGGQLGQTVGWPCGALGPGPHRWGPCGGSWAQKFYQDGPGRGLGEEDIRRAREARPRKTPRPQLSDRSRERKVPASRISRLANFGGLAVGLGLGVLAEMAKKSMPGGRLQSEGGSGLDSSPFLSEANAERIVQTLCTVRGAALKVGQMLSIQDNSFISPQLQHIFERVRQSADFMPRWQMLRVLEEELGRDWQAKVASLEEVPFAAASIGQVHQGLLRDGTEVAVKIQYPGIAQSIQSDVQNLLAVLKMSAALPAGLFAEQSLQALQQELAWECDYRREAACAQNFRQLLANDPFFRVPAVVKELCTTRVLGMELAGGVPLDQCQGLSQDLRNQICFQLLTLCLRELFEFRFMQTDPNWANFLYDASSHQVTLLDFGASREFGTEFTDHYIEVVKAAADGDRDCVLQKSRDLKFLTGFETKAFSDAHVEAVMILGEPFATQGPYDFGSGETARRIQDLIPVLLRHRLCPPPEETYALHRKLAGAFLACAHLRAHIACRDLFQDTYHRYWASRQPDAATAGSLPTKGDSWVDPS

[6] = target: RAC-beta serine/threonine-protein kinase (Homo sapiens) (UniProt P31751); assay: Binding affinity to wild-type human partial length AKT2 expressed in bacterial expression system assessed as residual binding level at 1 uM by Kinomescan method relative to control
[7] = target: Cytoplasmic tyrosine-protein kinase BMX (Homo sapiens) (UniProt P51813); assay: Binding affinity to wild-type human full length BMX (M1 to H675 residues) expressed in bacterial expression system assessed as residual binding level at 1 uM by Kinomescan method relative to control
[8] = target: Protein-tyrosine kinase 6 (Homo sapiens) (UniProt Q13882); assay: Binding affinity to wild-type human partial length BRK (L166 to T451 residues) expressed in bacterial expression system assessed as residual binding level at 1 uM by Kinomescan method relative to control
[9] = target: Cyclin-dependent kinase 9 (Homo sapiens) (UniProt P50750); assay: Binding affinity to wild-type human full length CDK9 (M1 to F372 residues) expressed in bacterial expression system assessed as residual binding level at 1 uM by Kinomescan method relative to control
Cyclin-dependent kinase 9 (Homo sapiens), sequence (P50750 whole entry, the tested form may be a part): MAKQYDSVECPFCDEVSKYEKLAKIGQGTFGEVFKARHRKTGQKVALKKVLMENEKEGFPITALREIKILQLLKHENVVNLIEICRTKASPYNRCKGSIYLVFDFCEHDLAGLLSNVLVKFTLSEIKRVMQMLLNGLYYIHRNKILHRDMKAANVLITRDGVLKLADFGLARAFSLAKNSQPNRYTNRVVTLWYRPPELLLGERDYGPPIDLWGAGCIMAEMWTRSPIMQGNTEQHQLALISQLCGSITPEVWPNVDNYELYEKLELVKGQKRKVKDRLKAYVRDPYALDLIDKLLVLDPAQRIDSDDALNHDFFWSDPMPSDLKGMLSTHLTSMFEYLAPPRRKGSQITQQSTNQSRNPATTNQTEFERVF

[10] = target: Macrophage colony-stimulating factor 1 receptor (Homo sapiens) (UniProt P07333); assay: Binding affinity to wild-type human partial length CSF1R (I564 to S939 residues) expressed in bacterial expression system assessed as residual binding level at 1 uM by Kinomescan method relative to control
[11] = tested on: Epidermal growth factor receptor (Homo sapiens), P00533 [UNDEFINED MUTATION]; assay: Binding affinity to human partial length EGFR L747-E749del/A750P mutant expressed in bacterial expression system assessed as residual binding level at 1 uM by Kinomescan method relative to control; summary of the method: as §1
Epidermal growth factor receptor (Homo sapiens), P00533 [UNDEFINED MUTATION], sequence (P00533 whole entry, looked up, stated change not applied, the tested form may be a part): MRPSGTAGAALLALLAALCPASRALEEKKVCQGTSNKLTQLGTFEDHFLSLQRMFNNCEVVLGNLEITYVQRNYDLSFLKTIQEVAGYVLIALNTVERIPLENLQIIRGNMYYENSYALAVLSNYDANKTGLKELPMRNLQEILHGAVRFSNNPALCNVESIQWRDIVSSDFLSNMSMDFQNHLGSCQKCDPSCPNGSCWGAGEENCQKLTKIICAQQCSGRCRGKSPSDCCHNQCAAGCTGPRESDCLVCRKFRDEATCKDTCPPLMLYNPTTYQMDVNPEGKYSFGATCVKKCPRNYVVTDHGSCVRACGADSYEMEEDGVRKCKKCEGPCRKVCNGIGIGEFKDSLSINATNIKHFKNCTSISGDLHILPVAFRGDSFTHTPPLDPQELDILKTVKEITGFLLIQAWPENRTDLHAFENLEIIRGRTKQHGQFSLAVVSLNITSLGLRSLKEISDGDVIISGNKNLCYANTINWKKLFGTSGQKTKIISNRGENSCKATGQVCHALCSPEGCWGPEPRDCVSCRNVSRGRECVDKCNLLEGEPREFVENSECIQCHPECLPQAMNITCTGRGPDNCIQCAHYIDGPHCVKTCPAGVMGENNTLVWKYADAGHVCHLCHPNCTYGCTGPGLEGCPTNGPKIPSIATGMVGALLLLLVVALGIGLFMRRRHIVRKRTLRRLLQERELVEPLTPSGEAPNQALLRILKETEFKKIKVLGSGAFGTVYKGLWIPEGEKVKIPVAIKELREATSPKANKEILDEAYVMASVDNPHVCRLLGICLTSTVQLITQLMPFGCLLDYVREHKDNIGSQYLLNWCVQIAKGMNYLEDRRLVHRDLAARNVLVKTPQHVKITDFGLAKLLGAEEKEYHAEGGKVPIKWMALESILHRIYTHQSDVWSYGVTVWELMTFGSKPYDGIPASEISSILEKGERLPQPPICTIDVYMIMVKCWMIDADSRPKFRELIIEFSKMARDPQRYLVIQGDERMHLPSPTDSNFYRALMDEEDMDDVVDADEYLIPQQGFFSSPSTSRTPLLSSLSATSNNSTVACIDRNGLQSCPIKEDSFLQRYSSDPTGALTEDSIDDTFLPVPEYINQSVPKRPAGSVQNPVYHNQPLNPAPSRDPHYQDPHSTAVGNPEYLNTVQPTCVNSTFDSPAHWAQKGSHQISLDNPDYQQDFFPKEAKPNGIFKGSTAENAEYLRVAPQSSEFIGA

[12] = target: Ephrin type-A receptor 2 (Homo sapiens) (UniProt P29317); assay: Binding affinity to wild-type human partial length EPHA2 (T593 to V891 residues) expressed in bacterial expression system assessed as residual binding level at 1 uM by Kinomescan method relative to control
[13] = target: Ephrin type-A receptor 8 (Homo sapiens) (UniProt P29322); assay: Binding affinity to wild-type human partial length EPHA8 (Q608 to C920 residues) expressed in bacterial expression system assessed as residual binding level at 1 uM by Kinomescan method relative to control
[14] = target: Ephrin type-B receptor 1 (Homo sapiens) (UniProt P54762); assay: Binding affinity to wild-type human partial length EPHB1 (P589 to T911 residues) expressed in bacterial expression system assessed as residual binding level at 1 uM by Kinomescan method relative to control
Ephrin type-B receptor 1 (Homo sapiens), sequence (P54762 whole entry, the tested form may be a part): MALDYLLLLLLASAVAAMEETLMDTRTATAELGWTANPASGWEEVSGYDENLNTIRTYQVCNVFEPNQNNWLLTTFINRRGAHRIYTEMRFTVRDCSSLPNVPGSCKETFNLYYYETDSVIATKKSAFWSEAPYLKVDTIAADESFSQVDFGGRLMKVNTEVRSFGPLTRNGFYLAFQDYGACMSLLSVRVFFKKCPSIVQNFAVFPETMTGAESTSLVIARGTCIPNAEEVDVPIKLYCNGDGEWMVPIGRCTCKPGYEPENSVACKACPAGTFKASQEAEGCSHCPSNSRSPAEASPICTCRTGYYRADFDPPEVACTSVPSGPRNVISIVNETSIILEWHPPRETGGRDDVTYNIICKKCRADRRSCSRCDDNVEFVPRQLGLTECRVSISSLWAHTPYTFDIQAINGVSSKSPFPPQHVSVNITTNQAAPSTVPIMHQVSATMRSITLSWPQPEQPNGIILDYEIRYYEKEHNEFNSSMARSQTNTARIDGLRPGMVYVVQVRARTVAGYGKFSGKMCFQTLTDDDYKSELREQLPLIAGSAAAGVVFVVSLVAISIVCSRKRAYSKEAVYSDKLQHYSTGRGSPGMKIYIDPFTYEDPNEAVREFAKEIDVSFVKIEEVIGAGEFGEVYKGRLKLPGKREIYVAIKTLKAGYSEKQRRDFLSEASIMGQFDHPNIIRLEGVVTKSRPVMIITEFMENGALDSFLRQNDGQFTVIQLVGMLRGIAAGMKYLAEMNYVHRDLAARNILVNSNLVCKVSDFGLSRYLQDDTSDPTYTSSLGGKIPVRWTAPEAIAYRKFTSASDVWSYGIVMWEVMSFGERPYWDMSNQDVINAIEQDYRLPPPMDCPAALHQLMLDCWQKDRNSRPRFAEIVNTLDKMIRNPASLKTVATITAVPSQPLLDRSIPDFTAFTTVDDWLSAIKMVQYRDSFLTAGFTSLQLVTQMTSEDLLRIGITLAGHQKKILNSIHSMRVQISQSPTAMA

[15] = tested on: Receptor-type tyrosine-protein kinase FLT3 (Homo sapiens), P36888 [D835H]; assay: Binding affinity to human partial length FLT3 D835H mutant (V592 to Y969 residues) expressed in bacterial expression system assessed as residual binding level at 1 uM by Kinomescan method relative to control; summary of the method: as §1
[16] = target: Serine/threonine-protein kinase STK11 (Homo sapiens) (UniProt Q15831); assay: Binding affinity to wild-type human full length LKB1 (M1 to Q433 residues) expressed in bacterial expression system assessed as residual binding level at 1 uM by Kinomescan method relative to control
Serine/threonine-protein kinase STK11 (Homo sapiens), sequence (Q15831 whole entry, the tested form may be a part): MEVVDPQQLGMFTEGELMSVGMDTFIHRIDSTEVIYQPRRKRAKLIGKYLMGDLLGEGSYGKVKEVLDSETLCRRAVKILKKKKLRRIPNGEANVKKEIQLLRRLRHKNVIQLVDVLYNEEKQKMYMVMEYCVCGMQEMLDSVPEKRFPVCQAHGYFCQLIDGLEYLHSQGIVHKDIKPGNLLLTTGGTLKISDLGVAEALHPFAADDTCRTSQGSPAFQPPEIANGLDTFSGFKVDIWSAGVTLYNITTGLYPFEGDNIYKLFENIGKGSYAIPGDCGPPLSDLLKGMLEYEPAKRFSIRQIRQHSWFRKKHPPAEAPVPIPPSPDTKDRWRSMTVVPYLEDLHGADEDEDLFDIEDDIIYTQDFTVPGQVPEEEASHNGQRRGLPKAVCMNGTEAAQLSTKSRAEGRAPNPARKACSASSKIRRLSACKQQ
Summary of the method: (§2)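 Single-point kinome-wide KINOMEscan binding panel, test compound at 1 μM, run by the provider's standard protocol.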

[17] = tested on: Leucine-rich repeat serine/threonine-protein kinase 2 (Homo sapiens), Q5S007 [G2019S]; assay: Binding affinity to human partial length LRRK2 G2019S mutant (H970 to E2527 residues) expressed in mammalian expression system assessed as residual binding level at 1 uM by Kinomescan method relative to control; summary of the method: as §1
[18] = target: Mitogen-activated protein kinase kinase kinase 11 (Homo sapiens) (UniProt Q16584); assay: Binding affinity to wild-type human partial length MLK3 (I77 to W399 residues) expressed in bacterial expression system assessed as residual binding level at 1 uM by Kinomescan method relative to control
Mitogen-activated protein kinase kinase kinase 11 (Homo sapiens), sequence (Q16584 whole entry, looked up, the tested form may be a part): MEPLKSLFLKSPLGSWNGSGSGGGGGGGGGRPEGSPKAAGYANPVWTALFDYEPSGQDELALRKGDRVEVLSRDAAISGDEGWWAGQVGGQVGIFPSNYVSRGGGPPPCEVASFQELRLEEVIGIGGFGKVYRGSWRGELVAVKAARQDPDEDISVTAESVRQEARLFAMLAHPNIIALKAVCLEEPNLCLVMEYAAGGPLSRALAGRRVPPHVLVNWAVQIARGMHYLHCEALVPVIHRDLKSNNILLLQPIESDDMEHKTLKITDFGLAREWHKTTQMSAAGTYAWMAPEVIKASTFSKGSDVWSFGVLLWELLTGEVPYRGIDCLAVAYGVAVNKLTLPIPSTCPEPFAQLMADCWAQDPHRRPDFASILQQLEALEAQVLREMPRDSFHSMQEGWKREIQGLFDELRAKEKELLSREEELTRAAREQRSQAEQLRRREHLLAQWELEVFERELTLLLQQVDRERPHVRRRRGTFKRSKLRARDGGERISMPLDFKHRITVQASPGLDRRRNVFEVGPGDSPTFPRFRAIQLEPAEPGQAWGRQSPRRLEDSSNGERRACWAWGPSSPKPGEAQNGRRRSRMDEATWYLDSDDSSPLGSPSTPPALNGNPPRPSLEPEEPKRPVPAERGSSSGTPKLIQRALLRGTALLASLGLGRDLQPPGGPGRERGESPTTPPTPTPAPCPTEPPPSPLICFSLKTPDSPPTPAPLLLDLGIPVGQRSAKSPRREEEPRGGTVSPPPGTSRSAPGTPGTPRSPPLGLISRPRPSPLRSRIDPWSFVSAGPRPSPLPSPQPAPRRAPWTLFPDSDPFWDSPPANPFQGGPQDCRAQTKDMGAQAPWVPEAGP

[19] = target: Serine/threonine-protein kinase MRCK beta (Homo sapiens) (UniProt Q9Y5S2); assay: Binding affinity to wild-type human partial length MRCKB (L56 to S417 residues) expressed in bacterial expression system assessed as residual binding level at 1 uM by Kinomescan method relative to control
[20] = target: Serine/threonine-protein kinase 4 (Homo sapiens) (UniProt Q13043); assay: Binding affinity to wild-type human full length MST1 (M1 to F487 residues) expressed in bacterial expression system assessed as residual binding level at 1 uM by Kinomescan method relative to control; summary of the method: as §2
Serine/threonine-protein kinase 4 (Homo sapiens), sequence (Q13043 whole entry, the tested form may be a part): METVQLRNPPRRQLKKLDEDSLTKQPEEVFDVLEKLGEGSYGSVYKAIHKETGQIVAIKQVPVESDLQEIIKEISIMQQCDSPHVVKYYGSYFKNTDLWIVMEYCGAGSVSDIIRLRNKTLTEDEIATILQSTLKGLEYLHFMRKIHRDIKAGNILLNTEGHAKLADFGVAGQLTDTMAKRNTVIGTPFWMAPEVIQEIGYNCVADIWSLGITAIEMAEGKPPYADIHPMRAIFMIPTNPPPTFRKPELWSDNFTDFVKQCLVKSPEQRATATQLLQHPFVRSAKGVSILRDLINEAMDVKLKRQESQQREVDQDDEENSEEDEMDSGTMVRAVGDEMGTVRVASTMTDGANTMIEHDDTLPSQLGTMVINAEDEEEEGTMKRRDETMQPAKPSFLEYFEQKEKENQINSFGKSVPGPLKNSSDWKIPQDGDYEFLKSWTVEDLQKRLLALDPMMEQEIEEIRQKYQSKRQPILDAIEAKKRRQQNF

[21] = target: Cyclin-dependent kinase 18 (Homo sapiens) (UniProt Q07002); assay: Binding affinity to wild-type human full length PCTK3 (M3 to F474 residues) expressed in bacterial expression system assessed as residual binding level at 1 uM by Kinomescan method relative to control; summary of the method: as §2
[22] = tested on: Phosphatidylinositol 4,5-bisphosphate 3-kinase catalytic subunit alpha isoform (Homo sapiens), P42336 [C420R]; assay: Binding affinity to human partial length PIK3CA C420R mutant (R108 to N1068 residues) expressed in mammalian expression system assessed as residual binding level at 1 uM by Kinomescan method relative to control
Activated CDC42 kinase 1 = Activated CDC42 kinase 1 (Homo sapiens, UniProt Q07912); assay: Binding affinity to wild-type human partial length TNK2 (S159 to D474 residues) expressed in bacterial expression system assessed as residual binding level at 1 uM by Kinomescan method relative to control
[23] = target: Serine/threonine-protein kinase 32C (Homo sapiens) (UniProt Q86UX6); assay: Binding affinity to wild-type human partial length YANK3 (M68 to G486 residues) expressed in bacterial expression system assessed as residual binding level at 1 uM by Kinomescan method relative to control

**Q.** With `C=CC(=O)Nc1cc(Nc2ncc(Cl)c(Nc3ccccc3S(=O)(=O)C(C)C)n2)c(OC)cc1N(C)CCN(C)C` as the compound, how does the remaining at 0.5 h, 1 µM [1] read?
**A.** The remaining at 0.5 h, 1 µM was 17%.

**Q.** What about the concentration at 8 h [2] of the same compound?
**A.** Its concentration at 8 h is 10 nM.

**Q.** What about the concentration at 8 h [3] of the same compound?
**A.** Its concentration at 8 h is 110 nM.

**Q.** What about the Activity [4] of the same compound?
**A.** The Activity was 5.5%.

**Q.** What about the Activity [5] of the same compound?
**A.** The Activity was 43%.

**Q.** What about the Activity [6] of the same compound?
**A.** The Activity was 94%.

**Q.** And the Activity [7]?
**A.** The Activity was 4.5%.

**Q.** What about the Activity [8] of the same compound?
**A.** The Activity was 0.4%.

**Q.** And the Activity [9]?
**A.** The Activity was 80%.

**Q.** What about the Activity [10] of the same compound?
**A.** The Activity was 26%.

**Q.** What about the Activity [11] of the same compound?
**A.** The Activity was 0%.

**Q.** And the Activity [12]?
**A.** Its Activity is 75%.

**Q.** And the Activity [13]?
**A.** Its Activity is 97%.

**Q.** And the Activity [14]?
**A.** Its Activity is 38%.

**Q.** What about the Activity [15] of the same compound?
**A.** The Activity was 1.6%.

**Q.** What about the Activity [16] of the same compound?
**A.** The Activity was 88%.

**Q.** And the Activity [17]?
**A.** The Activity was 0.95%.

**Q.** And the Activity [18]?
**A.** Its Activity is 82%.

**Q.** And the Activity [19]?
**A.** Its Activity is 100%.

**Q.** And the Activity [20]?
**A.** The Activity was 86%.

**Q.** What about the Activity [21] of the same compound?
**A.** Its Activity is 77%.

**Q.** And the Activity [22]?
**A.** The Activity was 87%.

**Q.** What about the Activity (Activated CDC42 kinase 1) of the same compound?
**A.** Its Activity is 0.15%.

**Q.** What about the Activity [23] of the same compound?
**A.** The Activity was 13%.
